Laboratory results taken from paper PMC3818380 (Archives of biochemistry and biophysics, 2013).

Biological target: interphotoreceptor retinoid-binding protein (IRBP) (Bos taurus, UniProt P12661)
Test: Surface plasmon resonance
Set-up: species or system bovine
Conditions: for Stoichiometry (No. of sites): SPR, 25°C, n=3, ligand:IRBP binding stoichiometry; for kon: pH 7.4, read-out: ka, association rate constant; for koff: pH 7.4, read-out: kd, dissociation rate constant
Outline: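 IRBP purified by chromatography from dark-adapted bovine retinas and amine-coupled at 10 µg/mL in 10 mM sodium acetate pH 4.5 to 10–12 kRU, with an unmodified reference channel. Running buffer 10 mM PBS pH 7.4, 0.01% Tween-20, 3% DMSO; for fatty acids, HEPES pH 7.4, 0.01% Tween-20, 3% ethanol. Seven two-fold FastStep injections, typically 0.01–15 µM, in triplicate at 25°C. Data double-referenced and globally fitted.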

interphotoreceptor retinoid-binding protein (IRBP), sequence (P12661 23-1286): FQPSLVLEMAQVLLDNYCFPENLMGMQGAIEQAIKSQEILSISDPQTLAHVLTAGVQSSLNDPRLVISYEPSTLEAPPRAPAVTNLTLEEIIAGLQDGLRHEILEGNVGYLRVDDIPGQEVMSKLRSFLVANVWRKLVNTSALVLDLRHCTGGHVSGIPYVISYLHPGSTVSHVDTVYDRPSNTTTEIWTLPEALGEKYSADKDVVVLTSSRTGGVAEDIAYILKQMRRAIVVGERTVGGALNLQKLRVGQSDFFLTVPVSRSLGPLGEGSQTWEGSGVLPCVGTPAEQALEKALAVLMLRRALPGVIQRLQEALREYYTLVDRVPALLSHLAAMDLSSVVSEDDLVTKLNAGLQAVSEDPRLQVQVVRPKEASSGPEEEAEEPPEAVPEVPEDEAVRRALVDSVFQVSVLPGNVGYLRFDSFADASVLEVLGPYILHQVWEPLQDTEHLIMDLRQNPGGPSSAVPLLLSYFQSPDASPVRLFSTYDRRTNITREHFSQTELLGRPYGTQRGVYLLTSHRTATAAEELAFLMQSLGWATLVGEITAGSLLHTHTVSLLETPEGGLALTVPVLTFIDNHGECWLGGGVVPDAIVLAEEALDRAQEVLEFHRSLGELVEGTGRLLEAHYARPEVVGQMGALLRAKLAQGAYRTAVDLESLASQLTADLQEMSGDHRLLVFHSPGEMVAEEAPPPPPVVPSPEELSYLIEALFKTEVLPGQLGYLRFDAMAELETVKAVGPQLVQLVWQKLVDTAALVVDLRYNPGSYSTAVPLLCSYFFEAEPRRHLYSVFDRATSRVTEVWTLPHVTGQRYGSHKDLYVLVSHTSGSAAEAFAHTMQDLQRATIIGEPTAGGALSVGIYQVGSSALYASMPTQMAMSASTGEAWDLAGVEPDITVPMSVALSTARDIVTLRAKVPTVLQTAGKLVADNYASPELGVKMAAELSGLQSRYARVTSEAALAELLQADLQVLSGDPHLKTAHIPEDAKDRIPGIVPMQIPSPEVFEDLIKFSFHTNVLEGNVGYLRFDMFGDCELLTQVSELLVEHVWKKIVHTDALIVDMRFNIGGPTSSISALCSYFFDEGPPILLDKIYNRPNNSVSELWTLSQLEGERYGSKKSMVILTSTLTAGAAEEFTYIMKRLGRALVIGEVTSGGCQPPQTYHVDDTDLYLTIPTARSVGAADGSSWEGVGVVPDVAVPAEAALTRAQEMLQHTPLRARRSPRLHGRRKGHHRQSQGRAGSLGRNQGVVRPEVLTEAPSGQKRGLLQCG

Row | Molecule | Kd | Stoichiometry (No. of sites) | kon | koff
1 | CC1=C(/C=C/C(C)=C/C=C/C(C)=C/C=C/C=C(C)/C=C/C=C(C)/C=C/C2=C(C)C(=O)[C@@H](O)CC2(C)C)C(C)(C)C[C@H](O)C1=O [Astaxanthin] | 1.64 ± 0.06 µM | 3.4 | 26800 ± 9e+07 M⁻¹ s⁻¹ | 0.04 ± 0.5 s⁻¹
2 | CC1=C(/C=C/C(C)=C/C=C/C(C)=C/C=C/C=C(C)/C=C/C=C(C)/C=C/C2=C(C)C[C@@H](O)CC2(C)C)C(C)(C)C[C@H](O)C1 [Zeaxanthin] | 1.64 ± 0.5 µM | 3.3 | 33000 ± 1e+07 M⁻¹ s⁻¹ | 0.05 ± 0.5 s⁻¹
3 | CC/C=C\C/C=C\C/C=C\C/C=C\C/C=C\C/C=C\CCC(=O)O [Docosahexaenoic acid (DHA), Docosahexaenoic acid] | 10 ± 0.1 µM | 3.4 | 20000 ± 2e+07 M⁻¹ s⁻¹ | 0.2 ± 0.2 s⁻¹
4 | CCCCCCCCCCCCCCCCCC(=O)O [Stearic acid] | 7.03 ± 0.1 µM | 3.7 | 32000 ± 4e+07 M⁻¹ s⁻¹ | 0.23 ± 0.6 s⁻¹
5 | CC1=C(/C=C/C(C)=C/C=C/C(C)=C/CO)C(C)(C)CCC1 [all-trans-retinol] | – | 3.5 | – | –
6 | CCCCCCCC/C=C\CCCCCCCC(=O)O [Oleic acid] | 7.3 ± 0.7 µM | 3.6 | 150000 ± 2e+09 M⁻¹ s⁻¹ | 1.1 ± 0.3 s⁻¹
7 | CCCCCCCCCCCCCCCCCCCC(=O)O [Arachidic acid] | 10.2 ± 0.7 µM | 3.7 | 280000 ± 1e+09 M⁻¹ s⁻¹ | 2.8 ± 0.1 s⁻¹
8 | CCCCCCCCCCCCCCCC(=O)O [Palmitic acid] | 11.1 ± 0.7 µM | 3.7 | 360000 ± 2e+09 M⁻¹ s⁻¹ | 0.4 ± 0.1 s⁻¹
9 | CC1=C(/C=C/C(C)=C/C=C/C(C)=C/C=O)C(C)(C)CCC1 [all-trans-retinal] | – | 3.2 | – | –
10 | CC1=C[C@H](O)CC(C)(C)[C@H]1/C=C/C(C)=C/C=C/C(C)=C/C=C/C=C(C)/C=C/C=C(C)/C=C/C1=C(C)C[C@@H](O)CC1(C)C [Lutein] | 1.06 ± 0.2 µM | 3.4 | 49000 ± 9e+07 M⁻¹ s⁻¹ | 0.05 ± 0.4 s⁻¹

The next lines start with the values.

Row | Kd | Stoichiometry (No. of sites) | kon | koff | Molecule
11 | – | 3.2 | – | – | meso-zeaxanthin
12 | 10 ± 0.1 µM | 3.8 | 24000 ± 3e+07 M⁻¹ s⁻¹ | 0.24 ± 0.3 s⁻¹ | CCCCC/C=C\C/C=C\C/C=C\C/C=C\CCCC(=O)O [Arachidonic acid]
13 | – | 3.1 | – | – | CC1=C(/C=C/C(C)=C/C=C/C(C)=C/C=O)C(C)(C)CCC1 [11-cis-retinal]
14 | 9.4 ± 0.7 µM | 3.4 | 30000 ± 2e+07 M⁻¹ s⁻¹ | 0.28 ± 0.4 s⁻¹ | CC/C=C\C/C=C\C/C=C\C/C=C\C/C=C\CCCC(=O)O [Eicosapentaenoic acid (EPA), Eicosapentaenoic acid]
15 | 0.92 ± 0.1 µM | 3.1 | 122000 ± 2e+09 M⁻¹ s⁻¹ | 0.11 ± 0.8 s⁻¹ | CC1=C(/C=C/C(C)=C/C=C/C(C)=C/C=C/C=C(C)/C=C/C=C(C)/C=C/C2=C(C)CCCC2(C)C)C(C)(C)CCC1 [β-carotene]
16 | 11 ± 0.2 µM | 3.7 | 23000 ± 4e+07 M⁻¹ s⁻¹ | 0.26 ± 0.4 s⁻¹ | CCCCC/C=C\C/C=C\CCCCCCCC(=O)O [Linoleic acid]
17 | 3.5 ± 0.1 µM | 3.4 | 40000 ± 1e+07 M⁻¹ s⁻¹ | 0.14 ± 0.2 s⁻¹ | CC1=C(/C=C/C(C)=C/C=C/C(C)=C/C(=O)O)C(C)(C)CCC1 [all -trans -retinoic acid]
